Screening data deposited in PubChem by ICCB-Longwood Screening Facility, Harvard Medical School.
Many of the other results were omitted from the sample, so hits are more common in it than they were.
KSHV LANA nucl: LANA-nucleosome interaction inhibition; AID 720717; 51,000 compounds, 0.3% hits; z-score (test concentration not listed); FITC-LANA1-23 / chicken nucleosome fluorescence polarization; hits give low values;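 active = both repeat wells score below -2 in polarization z-score versus plate sample wells, excluding overly bright wells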
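Assay system: FITC-LANA peptide and chicken nucleosomes; input: 240 nM purified chicken nucleosomes (480 nM peptide binding sites), final; also added: 50 nM FITC-LANA1-23 probe; medium: TEN-BT buffer, pH 7.5; doses: pin-transferred compound, 100 nL; times: 10–45 min, room temperature; technique: fluorescence polarization; replication: duplicates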
BasE inh: BasE siderophore biosynthesis inhibition | 84,000 compounds, 0.1% hits | inhibition, % (concentration not given with the values) | purified BasE, fluorescence polarization binding displacement; in the data active = inhibition above about 25%, passing the limit was not always enough;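 also: 0% = negative plate control signal and 100% = positive plate control signal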
The depositor's hits bear a star; / = not tested or not shown.

SMILES	KSHV LANA nucl	BasE inh
CCN1CCN(c2ccc(N)cc2)CC1	-2.9*	/
CC[C@@]1(O)C[C@H](O[C@H]2C[C@H](N(C)C)[C@H](O)[C@H](C)O2)c2c(cc3c(c2O)C(=O)c2c(O)cccc2C3=O)[C@H]1C(=O)OC	2.2	-2
N#Cc1c(/N=C/c2ccc(O)cc2O)sc2c1C1CCN2CC1	-3.9*	17
CN1CCc2cc3c(c4c2C1Cc1ccccc1-4)OCO3 (configuration not stated)	-3.2*	22
COc1ccc2c(c1OC)C(=O)OC2C1c2cc3c(cc2CCN1C)OCO3 (configuration not stated)	-0.68	-2
COc1ccc(-n2c(Sc3ncccn3)nc3ccccc3c2=O)cc1OC	/	0
O=S(=O)(c1ccc(O)cc1)c1ccc(O)cc1	/	66*
N#CC(C#N)=Cc1ccc(-c2ccccc2)o1	-4.7*	-26
Cc1csc2sc(C=C(C#N)C#N)c(C)c12	-0.59	3
CN1CCc2c(C#N)c(Cl)nc(NCc3ccccc3)c2C1	0.063	2
CC(O)CP(c1ccccc1)c1ccccc1 (configuration not stated)	0.23	0
CN1CCc2c(C#N)c(N)n(N)c(=S)c2C1	-3.8*	42
CC(C)c1ccc(O)cc1	/	10
Cc1ccc(C=C(C#N)C#N)o1	-0.56	4
CC[C@@]1(O)C[C@H](O[C@H]2C[C@H](N(C)C)[C@H](O)[C@H](C)O2)c2c(cc3c(c2O)C(=O)c2c(O)ccc(O)c2C3=O)[C@H]1C(=O)OC	-2.8*	5
O=C(NC1CCCC1)N(Cc1ccc2c(c1)OCO2)C1CCN(Cc2ccccc2)CC1	-0.47	-2
N#CCCn1cc(C(=O)Oc2ccccc2)c(-c2cccc(Br)c2)n1	3.1	-6
CN1CCN(c2ccc(N)cc2)CC1	/	0
c1cncc(CNCCN2CCOCC2)c1	-1.6	0
O=C(Nc1cccnc1)c1cccn(Cc2cccc(Cl)c2)c1=O	0.87	-4
N#Cc1cc(F)c(N2CCCC2)cc1Cl	-1.4	3
